Measured values: ChEMBL document CHEMBL4428050, “Design, Synthesis, and Biological Evaluation of Substituted Pyrimidines as Potential Phosphatidylinositol 3-Kinase (PI3K) Inhibitors” (J Med Chem, 2016)
Active and inactive are the calls of the source. The rule behind the calls is not given here.

How the values were obtained:
Homo sapiens [1] = organism: Homo sapiens; test: Inhibition of PI3K in human U937 cells assessed as suppression of AKT phosphorylation at S473 after 24 hrs by Western blot analysis; assay type: cell-based
[2] = Inhibition of PI3K p110alpha/p85 (unknown origin) using PIP2/ATP as substrate after 1 hr by kinase glo luminescent assay; set-up: species or system Homo sapiens
Summary of the method: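 PI3K p110α activity read by Kinase-Glo Plus luminescence. IC50 is the mean of triplicate measurements.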

[3] = Inhibition of PI3K p110beta/p85 (unknown origin) using PIP2/ATP as substrate after 1 hr by kinase glo luminescent assay; set-up: species or system Homo sapiens
[4] = Inhibition of PI3K p110delta/p85 (unknown origin) using PIP2/ATP as substrate after 1 hr by kinase glo luminescent assay; set-up: species or system Homo sapiens
K562 = test: Antiproliferative activity against human K562 cells after 72 hrs by CCK8 assay; assay type: functional, cell-based
MOLT-4 = test: Antiproliferative activity against human MOLT4 cells after 72 hrs by CCK8 assay; assay type: functional, cell-based
Bel-7402 = test: Antiproliferative activity against human Bel7402 cells after 72 hrs by CCK8 assay; assay type: functional, cell-based; conditions: Bel-7402, 72 h
U-937 = test: Antiproliferative activity against human U937 cells after 72 hrs by CCK8 assay; assay type: functional, cell-based
Huh-7 = test: Antiproliferative activity against human HuH7 cells after 72 hrs by CCK8 assay; assay type: functional, cell-based; conditions: Huh-7, 72 h
MCF7 = test: Antiproliferative activity against human MCF7 cells after 72 hrs by CCK8 assay; assay type: functional, cell-based
DU-145 = test: Antiproliferative activity against human DU145 cells after 72 hrs by CCK8 assay; assay type: functional, cell-based
NCI-N87 = test: Antiproliferative activity against human NCI-N87 cells after 72 hrs by CCK8 assay; assay type: functional, cell-based
SGC-7901 = test: Antiproliferative activity against human SGC7901 cells after 72 hrs by CCK8 assay; assay type: functional, cell-based; conditions: SGC-7901, 72 h
BGC-823 = test: Antiproliferative activity against human BGC823 cells after 72 hrs by CCK8 assay; assay type: functional, cell-based; conditions: Homo sapiens, BGC-823, 72 h
HT-1080 = test: Antiproliferative activity against human HT1080 cells after 72 hrs by CCK8 assay; assay type: functional, cell-based; conditions: HT-1080, 72 h
A-431 = test: Antiproliferative activity against human A431 cells after 72 hrs by CCK8 assay; assay type: functional, cell-based
A549 = test: Antiproliferative activity against human A549 cells after 72 hrs by CCK8 assay; assay type: functional, cell-based
PANC-1 = test: Antiproliferative activity against human PANC1 cells after 72 hrs by CCK8 assay; assay type: functional, cell-based
HeLa = test: Antiproliferative activity against human HeLa cells after 72 hrs by CCK8 assay; assay type: functional, cell-based
SK-BR-3 = test: Antiproliferative activity against human SK-BR-3 cells after 72 hrs by CCK8 assay; assay type: functional, cell-based; conditions: SK-BR-3, 72 h
HL-60 = test: Antiproliferative activity against human HL60 cells after 72 hrs by CCK8 assay; assay type: functional, cell-based; conditions: HL-60, 72 h
MDA-MB-231 [5] = test: Antiproliferative activity against human MDA-MB-231 cells by WST8 assay; assay type: functional, cell-based
PC-3 = test: Antiproliferative activity against human PC3 cells after 72 hrs by CCK8 assay; assay type: functional, cell-based; conditions: PC-3, 72 h
[6] = target: PI3-kinase subunit gamma/Phosphoinositide 3-kinase regulatory subunit 5 (Homo sapiens, UniProt P48736); test: Inhibition of PI3K p110gamma/p101 (unknown origin) using PIP2/ATP as substrate after 1 hr by kinase glo luminescent assay; assay type: protein-complex assay
Homo sapiens [7] = organism: Homo sapiens; test: Selectivity ratio of IC50 for PI3K p110beta/p85 (unknown origin) to IC50 for PI3K p110alpha/p85 (unknown origin)
MDA-MB-231 [8] = test: Antitumor activity against human MDA-MB-231 cells xenografted in nude mouse assessed as tumor size at 30 mg/kg, ig administered every 2 days for 19 days measured post last dose (reference value: 1065 +/- 142 mm'3); assay type: functional
Summary of the method: (§1)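 Nude mice carried MDA-MB-231 xenograft tumours and received vehicle or 30 mg/kg intragastrically every two days for 19 days. Estimated tumour volume and body weight were followed over time. Tumours were dissected from 5 mice per group and weighed. Data are mean±SD, n=5, Student t test.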

MDA-MB-231 [9] = test: Antitumor activity against human MDA-MB-231 cells xenografted in nude mouse assessed as tumor weight at 30 mg/kg, ig administered every 2 days for 19 days measured post last dose (reference value: 0.74 +/- 0.10 g); assay type: functional; summary of the method: as §1
[10] = Toxicity in nude mouse xenografted with human MDA-MB-231 cells assessed as decrease in body weight at 30 mg/kg, ig administered every 2 days for 19 days measured during compound dosing; assay type: organism-based; conditions: in vivo, po; summary of the method: as §1

Chain of PI3-kinase subunit gamma/Phosphoinositide 3-kinase regulatory subunit 5 (P48736 whole entry): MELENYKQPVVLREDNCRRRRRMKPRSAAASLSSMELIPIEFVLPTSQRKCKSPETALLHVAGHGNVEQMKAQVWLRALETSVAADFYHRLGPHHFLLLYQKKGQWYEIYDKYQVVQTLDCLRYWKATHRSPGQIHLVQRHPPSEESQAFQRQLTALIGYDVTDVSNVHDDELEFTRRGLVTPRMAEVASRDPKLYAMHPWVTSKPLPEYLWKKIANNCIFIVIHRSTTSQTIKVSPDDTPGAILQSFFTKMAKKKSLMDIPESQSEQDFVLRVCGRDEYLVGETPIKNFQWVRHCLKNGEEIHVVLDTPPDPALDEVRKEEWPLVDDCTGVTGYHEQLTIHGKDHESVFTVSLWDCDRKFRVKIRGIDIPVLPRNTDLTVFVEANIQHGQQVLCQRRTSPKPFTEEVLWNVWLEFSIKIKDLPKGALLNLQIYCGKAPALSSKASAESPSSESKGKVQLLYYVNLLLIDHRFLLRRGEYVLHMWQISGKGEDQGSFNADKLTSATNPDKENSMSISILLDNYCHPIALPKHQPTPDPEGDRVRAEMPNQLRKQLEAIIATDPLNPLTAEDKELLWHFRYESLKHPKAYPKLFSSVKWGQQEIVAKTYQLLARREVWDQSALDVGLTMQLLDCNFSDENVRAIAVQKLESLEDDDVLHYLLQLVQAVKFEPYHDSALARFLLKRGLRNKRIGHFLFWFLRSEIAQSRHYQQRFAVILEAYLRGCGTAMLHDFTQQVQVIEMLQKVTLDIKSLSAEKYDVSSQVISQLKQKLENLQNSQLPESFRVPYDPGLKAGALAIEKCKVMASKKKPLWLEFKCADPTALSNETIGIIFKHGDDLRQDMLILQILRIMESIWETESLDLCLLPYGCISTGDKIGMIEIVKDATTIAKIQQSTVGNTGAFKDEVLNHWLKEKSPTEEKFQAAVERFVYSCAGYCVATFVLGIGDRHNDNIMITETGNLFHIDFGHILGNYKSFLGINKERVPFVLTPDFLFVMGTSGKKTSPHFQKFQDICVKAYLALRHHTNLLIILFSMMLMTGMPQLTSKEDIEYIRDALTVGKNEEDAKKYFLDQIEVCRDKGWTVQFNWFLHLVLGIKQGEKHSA
Chain of PI3-kinase subunit gamma/Phosphoinositide 3-kinase regulatory subunit 5 (Q8WYR1 whole entry, further chain): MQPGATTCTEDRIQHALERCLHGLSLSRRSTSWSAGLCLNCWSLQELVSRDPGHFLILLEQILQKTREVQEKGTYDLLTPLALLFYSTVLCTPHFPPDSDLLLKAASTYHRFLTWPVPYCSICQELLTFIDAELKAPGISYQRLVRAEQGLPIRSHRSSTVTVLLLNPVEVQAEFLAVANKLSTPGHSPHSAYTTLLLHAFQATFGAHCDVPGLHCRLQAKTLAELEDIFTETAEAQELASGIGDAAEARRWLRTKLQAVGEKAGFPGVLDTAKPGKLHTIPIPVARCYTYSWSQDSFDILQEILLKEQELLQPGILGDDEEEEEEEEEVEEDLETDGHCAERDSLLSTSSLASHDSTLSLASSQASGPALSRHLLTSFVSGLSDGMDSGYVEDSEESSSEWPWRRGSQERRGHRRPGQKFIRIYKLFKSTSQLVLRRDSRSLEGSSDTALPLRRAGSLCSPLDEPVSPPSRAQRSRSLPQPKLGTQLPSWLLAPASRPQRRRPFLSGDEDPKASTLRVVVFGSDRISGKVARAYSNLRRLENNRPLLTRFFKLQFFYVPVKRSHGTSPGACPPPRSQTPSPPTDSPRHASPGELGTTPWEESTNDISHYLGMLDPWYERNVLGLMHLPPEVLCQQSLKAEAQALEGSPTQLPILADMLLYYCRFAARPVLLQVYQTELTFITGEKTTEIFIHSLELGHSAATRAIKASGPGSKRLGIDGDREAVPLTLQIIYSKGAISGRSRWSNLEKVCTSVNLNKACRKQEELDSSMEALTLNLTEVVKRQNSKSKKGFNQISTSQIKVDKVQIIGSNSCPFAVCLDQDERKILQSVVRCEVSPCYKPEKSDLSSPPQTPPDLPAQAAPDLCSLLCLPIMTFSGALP

Structure (SMILES) | IC50 [2] | IC50 [3] | IC50 [4] | IC50 (K562; Homo sapiens, K562, 72 h) | IC50 (MOLT-4; Homo sapiens, MOLT-4, 72 h) | IC50 (Bel-7402) | IC50 (U-937; Homo sapiens, U-937, 72 h) | IC50 (Huh-7) | IC50 (MCF7; Homo sapiens, MCF7, 72 h) | IC50 (DU-145; Homo sapiens, DU-145, 72 h) | IC50 (A-431; Homo sapiens, A-431, 72 h) | IC50 (A549; Homo sapiens, A549, 72 h) | IC50 (PANC-1; Homo sapiens, PANC-1, 72 h) | IC50 (HeLa; Homo sapiens, HeLa, 72 h) | IC50 (SK-BR-3) | IC50 (HL-60) | IC50 (MDA-MB-231 [5]) | IC50 (PC-3) | inhibition (Homo sapiens [1]) | IC50 (NCI-N87; Homo sapiens, NCI-N87, 72 h) | further results
Nc1cc(C(F)(F)F)c(-c2cc(N3CCOCC3)nc(N3C[C@@H]4OCCO[C@H]4C3)n2)cn1 (racemic) [listing 1 of 2 here] | – | – | – | – | – | – | – | – | – | – | – | – | – | – | – | – | – | – | Active | – | –
CS(=O)(=O)N1CCN(c2ccc(Nc3nc(-c4cnc(N)cc4C(F)(F)F)cc(N4CCOCC4)n3)cc2)CC1 | 31 nM | – | – | 11.2 µM | 1110 nM | – | 2.39 µM | – | 4.97 µM | 6710 nM | 5.9 µM | 5.46 µM | 2.36 µM | > 100000 nM | 1.63 µM | 940 nM | 5.36 µM | 7.49 µM | – | 1290 nM | –
CS(=O)(=O)N1CCN(C(=O)c2ccc(Nc3nc(-c4cnc(N)cc4C(F)(F)F)cc(N4CCOCC4)n3)cc2)CC1 | 18 nM | 2010 nM | 13 nM | – | 1960 nM | – | 4.74 µM | – | 12.8 µM | – | 10.5 µM | 9.13 µM | 3.47 µM | > 100000 nM | 4.79 µM | 2490 nM | 4.34 µM | 19.5 µM | Active | 4220 nM | IC50 [6]: 80 nM; Ratio IC50 (Homo sapiens [7]): 112
CC(/C=C/C(=O)NO)=C\[C@@H](C)C(=O)c1ccc(N(C)C)cc1 [TRICHOSTATIN] | – | – | – | 0.12 µM | 20 nM | 100 nM | 0.04 µM | 60 nM | 0.07 µM | 60 nM | 0.18 µM | 0.05 µM | 0.1 µM | 90 nM | 0.05 µM | – | – | – | – | 60 nM | IC50 (SGC-7901): 30 nM; IC50 (BGC-823): 70 nM; IC50 (HT-1080): 80 nM
Nc1cc(C(F)(F)F)c(-c2cc(N3CCOCC3)nc(Nc3cccc(N4CCOCC4)c3)n2)cn1 | 118 nM | – | – | 14.9 µM | 4070 nM | – | 10.4 µM | – | 16.5 µM | 990 nM | 11.5 µM | 4.57 µM | 8.52 µM | > 100000 nM | 6.53 µM | 4340 nM | 7.28 µM | 2.21 µM | – | 4660 nM | –

Now from value to molecule, other results behind:

IC50 [2] | IC50 [3] | IC50 [4] | IC50 (K562; Homo sapiens, K562, 72 h) | IC50 (MOLT-4; Homo sapiens, MOLT-4, 72 h) | IC50 (Bel-7402) | IC50 (U-937; Homo sapiens, U-937, 72 h) | IC50 (Huh-7) | IC50 (MCF7; Homo sapiens, MCF7, 72 h) | IC50 (DU-145; Homo sapiens, DU-145, 72 h) | IC50 (A-431; Homo sapiens, A-431, 72 h) | IC50 (A549; Homo sapiens, A549, 72 h) | IC50 (PANC-1; Homo sapiens, PANC-1, 72 h) | IC50 (HeLa; Homo sapiens, HeLa, 72 h) | IC50 (SK-BR-3) | IC50 (HL-60) | IC50 (MDA-MB-231 [5]) | IC50 (PC-3) | Structure (SMILES) | inhibition (Homo sapiens [1]) | IC50 (NCI-N87; Homo sapiens, NCI-N87, 72 h) | further results
28 nM | 259 nM | 62 nM | 1.1 µM | 800 nM | 1920 nM | 0.58 µM | 1510 nM | 1.5 µM | 910 nM | 1.03 µM | 1.51 µM | 1.83 µM | 1170 nM | – | – | – | – | Nc1cc(C(F)(F)F)c(-c2cc(N3CCOCC3)nc(N3CCOCC3)n2)cn1 [BUPARLISIB] | Active | 660 nM | IC50 (SGC-7901): 1240 nM; IC50 (BGC-823): 1430 nM; IC50 (HT-1080): 2080 nM
68 nM | – | – | – | – | – | – | – | – | – | – | – | – | – | 4.27 µM | 2700 nM | 15.1 µM | 5.63 µM | Nc1cc(C(F)(F)F)c(-c2nc(N3CCOCC3)nc(N3C[C@H]4OCCO[C@@H]4C3)n2)cn1 | – | – | IC50 (K562; k562): 24.6 µM; IC50 (MOLT-4; molt-4): 2280 nM; IC50 (U-937; u-937): 4.03 µM; IC50 (MCF7; mcf7): 7.32 µM; IC50 (DU-145; du-145): 7360 nM; IC50 (NCI-N87; nci-n87): 3900 nM; IC50 (A-431; a-431): 14.1 µM; IC50 (A549; a549): 8.01 µM; IC50 (PANC-1; panc-1): 9.04 µM; IC50 (HeLa; hela): > 100000 nM
38 nM | – | – | 24.5 µM | 2080 nM | – | 5.53 µM | – | 9.29 µM | 1080 nM | 32.2 µM | 9.5 µM | 7.64 µM | > 100000 nM | 3.67 µM | 4850 nM | 11.9 µM | 6.24 µM | Nc1cc(C(F)(F)F)c(-c2nc(N3CCOCC3)nc(N3C[C@@H]4OCCO[C@H]4C3)n2)cn1 | – | 2770 nM | –
31 nM | 175 nM | 61 nM | 4.26 µM | 1000 nM | 3370 nM | 0.77 µM | 4260 nM | 2.42 µM | – | 3.68 µM | 3.39 µM | 3.26 µM | 2660 nM | – | – | – | – | Nc1cc(C(F)(F)F)c(-c2cc(N3CCOCC3)nc(N3C[C@@H]4OCCO[C@H]4C3)n2)cn1 (racemic) [listing 2 of 2 here] | – | 1360 nM | IC50 [6]: 158 nM; IC50 (DU-145; du-145): 1930 nM; IC50 (SGC-7901): 3140 nM; IC50 (BGC-823): 3090 nM; IC50 (HT-1080): 4730 nM; Activity (MDA-MB-231 [8]): 402 mm3; Activity (MDA-MB-231 [9]): 0.32 g; Activity [10]: Non-Toxic
